Reference: ChEMBL document CHEMBL1127320, “Dual-action cephalosporins incorporating a 3'-tertiary-amine-linked quinolone” (J Med Chem, 1994)
≈ marks a conversion by molar mass, not a printed value.

What was measured:
Type in all cases: functional
[1] = tested on: Enterococcus faecalis; experiment: In vitro minimum inhibitory concentration was measured against Enterococcus faecalis ATCC 29212 strain.
How it was run: (§1)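 Streptococci were tested on brain heart infusion agar plus 20 units/mL catalase, Proteus on Mueller-Hinton with 3% agar, and others on Mueller-Hinton agar. Inocula were 100-fold-diluted overnight cultures, about 3 × 10^4 CFU/spot, read after overnight incubation at 36 °C.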

[2] = tested on: Serratia marcescens; experiment: In vitro minimum inhibitory concentration was measured against Serratia marcescens 1071(beta lactamase producer) strain.; how it was run: as §1
[3] = tested on: Streptococcus pneumoniae; experiment: In vitro minimum inhibitory concentration was measured against Streptococcus pneumoniae 6301 strain; how it was run: as §1
[4] = tested on: Citrobacter freundii; experiment: In vitro minimum inhibitory concentration was measured against Citrobacter freundii BS-16 (beta lactamase producer) strain.
How it was run: as §1, with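 “MICs were determined by agar dilution with 2-fold dilutions giving final 128–0.0156 µg/mL, extended to 0.000977 µg/mL where needed. Streptococci” for “Streptococci”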

[5] = tested on: Staphylococcus aureus; experiment: Tested for its efficacy against systemic murine infection caused by Staphylococcus aureus smith.
How it was run: (§2)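 CD1 Swiss albino mice (18-20 g) were infected intraperitoneally with 0.5 mL of diluted culture. Within 5 min they received 1.0 mL test solution subcutaneously at the dorsal neck, in dilutions spanning 250–0.05 mg/kg. P. aeruginosa groups received a second dose at 3 h. Groups were six mice. ED50 was calculated by Reed–Muench interpolation of cumulative survival.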

[6] = tested on: Klebsiella pneumoniae; experiment: In vitro minimum inhibitory concentration was measured against Klebsiella pneumoniae A strain.; how it was run: as §1
[7] = tested on: Staphylococcus aureus; experiment: In vitro minimum inhibitory concentration was measured against Staphylococcus aureus 67-0 (Methicillin resistant) strain.
[8] = tested on: Pseudomonas aeruginosa; experiment: Tested for its efficacy against systemic murine infection caused by Pseudomonas aeruginosa 8780.; how it was run: as §2
[9] = tested on: Staphylococcus aureus; experiment: In vitro minimum inhibitory concentration was measured against Staphylococcus aureus 753 (Methicillin resistant) strain.
[10] = tested on: Micrococcus luteus; experiment: In vitro minimum inhibitory concentration was measured against Micrococcus luteus ATCC 9341 strain.; how it was run: as §1
[11] = tested on: Klebsiella pneumoniae; experiment: Tested for its efficacy against systemic murine infection caused by Klebsiella pneumoniae A; how it was run: as §2
[12] = tested on: Proteus mirabilis; experiment: In vitro minimum inhibitory concentration was measured against Proteus mirabilis 90 strain.; how it was run: as §1
[13] = tested on: Streptococcus pneumoniae; experiment: Tested for its efficacy against systemic murine infection caused by Streptococcus pneumoniae 6301.; how it was run: as §2
[14] = tested on: Streptococcus pyogenes; experiment: In vitro minimum inhibitory concentration was measured against Streptococcus pyogenes 4 strain.; how it was run: as §1
[15] = tested on: Serratia marcescens; experiment: Tested for its efficacy against systemic murine infection caused by Serratia marcescens SM.; how it was run: as §2

O=C(O)c1cn(C2CC2)c2cc(N3CCNCC3)c(F)cc2c1=O [CIPROFLOXACIN]
MIC [1]: 1 µg/mL (≈ 3.02 µM)
MIC [2]: 0.063 µg/mL (≈ 0.19 µM)
MIC [3]: 1 µg/mL (≈ 3.02 µM)
MIC [4]: 0.031 µg/mL (≈ 0.0936 µM)
ED50 [5]: 3 mg/kg
MIC [6]: 0.25 µg/mL (≈ 0.754 µM)
MIC [7]: 0.5 µg/mL (≈ 1.51 µM)
ED50 [8]: 4 mg/kg
MIC [9]: 0.25 µg/mL (≈ 0.754 µM)
MIC [10]: 2 µg/mL (≈ 6.04 µM)
ED50 [11]: 1 mg/kg
MIC [12]: 0.063 µg/mL (≈ 0.19 µM)
ED50 [13]: > 100 mg/kg
MIC [14]: 0.5 µg/mL (≈ 1.51 µM)
ED50 [15]: < 0.5 mg/kg
